Experimental data published in ChEMBL document CHEMBL2046409, “Design and synthesis of active site inhibitors of the human farnesyl pyrophosphate synthase: apoptosis and inhibition of ERK phosphorylation in multiple myeloma cells” (J Med Chem, 2012).
Blank lines part the entries; values can stand above or below the compound they belong to. Calls of active or inactive are those of the source. The rule behind the calls is not given here.

How the values were obtained:
[1] = Antiproliferative activity against human JJN-3 after 72 hrs by MTT assay; assay type: functional; settings: JJN-3, 72 h
[2] = Antiproliferative activity against human […] after 72 hrs by MTT assay; assay type: functional
Outline: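 Cells seeded at 10,000/well and rested 2 h, then given compound diluted in culture medium as a half-log series spanning 100 nM–333 μM. Incubated 72 h at 37 °C in 5% CO2. MTT read at OD490.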

[3] = Antiproliferative activity against human KMS-28PE after 72 hrs by MTT assay; assay type: functional
[4] = biological target: T1, Farnesyl pyrophosphate synthase (Homo sapiens, UniProt P14324); experiment: Inhibition of human recombinant N-terminal-His6 tagged FPPS expressed in Escherichia coli BL21 using [14C]IPP and GPP as substrate incubated for 10 mins prior to substrate addition measured after 10 mins by scintillation counting
T1 sequence (P14324 whole entry): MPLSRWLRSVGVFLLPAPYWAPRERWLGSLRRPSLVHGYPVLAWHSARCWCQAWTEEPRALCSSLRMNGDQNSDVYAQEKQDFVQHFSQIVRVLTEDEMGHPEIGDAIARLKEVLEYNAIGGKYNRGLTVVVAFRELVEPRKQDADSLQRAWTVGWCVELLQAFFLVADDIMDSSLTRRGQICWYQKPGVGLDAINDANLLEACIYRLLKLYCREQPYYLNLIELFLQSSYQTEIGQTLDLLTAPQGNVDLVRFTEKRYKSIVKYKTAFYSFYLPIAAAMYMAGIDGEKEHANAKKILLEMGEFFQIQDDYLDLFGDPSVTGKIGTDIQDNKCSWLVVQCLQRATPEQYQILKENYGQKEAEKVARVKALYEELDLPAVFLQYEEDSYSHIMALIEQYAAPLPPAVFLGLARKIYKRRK

[5] = biological target: T1, Farnesyl pyrophosphate synthase; experiment: Inhibition of human recombinant N-terminal-His6 tagged FPPS expressed in Escherichia coli BL21 using [3H]IPP and GPP as substrate measured after 20 mins by liquid scintillation counting
[6] = Induction of apoptosis in human KMS-28PE cells assessed as viable cells at 1 uM after 48 hrs by AnnexinV/7AAD staining-based flow cytometric assay (reference value: 93%); assay type: functional; settings: read-out: Activity
[7] = Induction of apoptosis in human KMS-28PE cells assessed as viable cells at 100 uM after 48 hrs by AnnexinV/7AAD staining-based flow cytometric assay (reference value: 93%); assay type: functional; settings: read-out: Activity
[8] = Induction of apoptosis in human KMS-28PE cells assessed as early apoptotic cells at 1 uM after 48 hrs by AnnexinV/7AAD staining-based flow cytometric assay (reference value: 1.44%); assay type: functional
[9] = Induction of apoptosis in human KMS-28PE cells assessed as early apoptotic cells at 100 uM after 48 hrs by AnnexinV/7AAD staining-based flow cytometric assay (reference value: 1.44%); assay type: functional
[10] = Induction of apoptosis in human KMS-28PE cells assessed as late apoptotic cells at 1 uM after 48 hrs by AnnexinV/7AAD staining-based flow cytometric assay (reference value: 5.18%); assay type: functional
[11] = Induction of apoptosis in human KMS-28PE cells assessed as late apoptotic cells at 100 uM after 48 hrs by AnnexinV/7AAD staining-based flow cytometric assay (reference value: 5.18%); assay type: functional
[12] = Induction of apoptosis in human KMS-28PE cells assessed as necrotic cells at 1 uM after 48 hrs by AnnexinV/7AAD staining-based flow cytometric assay (reference value: 0.36%); assay type: functional
[13] = Induction of apoptosis in human KMS-28PE cells assessed as necrotic cells at 100 uM after 48 hrs by AnnexinV/7AAD staining-based flow cytometric assay (reference value: 0.36%); assay type: functional
[14] = biological target: T2, Farnesyl pyrophosphate synthase (Homo sapiens) (UniProt P14324); experiment: Inhibition of FPPS in human RPMI8226 cells assessed as inhibition of Ras-mediated ERK phosphorylation at 100 uM up to 20 mins by Western blot analysis; assay type: cell-based; settings: RPMI-8226
T2 sequence (whole entry): T1 sequence (P14324 whole entry)
Outline: (§1)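 RPMI8226 cells serum-starved overnight, then stimulated with 10% FBS with or without 100 μM inhibitor for 0 (starved only), 10 and 20 min. Washed in ice-cold PBS/BSA and lysed in Triton/deoxycholate buffer with protease inhibitors. ERK and pERK detected by Western blot with HRP secondary antibodies and ECL chemiluminescence.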

[15] = system: RPMI-8226; experiment: Inhibition of ERK protein expression level in human RPMI8226 cells at 100 uM up to 20 mins by Western blot analysis; assay type: functional, cell-based; outline: as §1
[16] = biological target: T1, Farnesyl pyrophosphate synthase; experiment: Inhibition of human FPPS using […] as substrate incubated for 30 mins prior to substrate addition measured after 20 mins by scintillation counting

SMILES: O=P(O)(O)C(O)(Cn1ccnc1)P(=O)(O)O [ZOLEDRONIC ACID]
EC50 [1]: 9.4 µM | EC50 [2]: 10.5 µM | EC50 [3]: 6.4 µM

SMILES: O=P(O)(O)C(O)(Cc1cccnc1)P(=O)(O)O [RISEDRONIC ACID]
EC50 [1]: 10 µM | EC50 [3]: 10.6 µM

IC50 [4]: > 10 µM
SMILES: CC(C)=CCC/C(C)=C/CC(C/C=C(\C)CCC=C(C)C)(P(=O)(O)O)P(=O)(O)O [DIGERANYL BISPHOSPHONATE]

IC50 [4]: 0.52 µM
SMILES: O=P(O)(O)C(F)(Cc1cncc(-c2ccc3[nH]ncc3c2)c1)P(=O)(O)O

IC50 [4]: 0.032 µM | IC50 [5]: 0.785 µM | inhibition [14]: Active
SMILES: O=P(O)(O)C(Nc1cc(-c2ccc(OC3CCCC3)cc2)ccn1)P(=O)(O)O
EC50 [1]: 8.6 µM | EC50 [2]: 3.6 µM | EC50 [3]: 3.2 µM | viability at 1 µM [6]: 91.8% | viability at 100 µM [7]: 84.8% | Activity [8]: 1.81% | Activity [9]: 5.64% | Activity [10]: 5.94% | Activity [11]: 9.15% | Activity [12]: 0.4% | Activity [13]: 0.46% | inhibition [15]: inactive

IC50 [4]: 0.035 µM | IC50 [5]: 2.09 µM
SMILES: O=P(O)(O)C(Nc1cc(-c2ccc(OC3CCC3)cc2)ccn1)P(=O)(O)O

IC50 [16]: 0.1 µM
SMILES: CCCCCCCCCCOc1ccc[n+](CC(P(=O)([O-])O)P(=O)(O)O)c1 (stereo not drawn)

IC50 [4]: 0.035 µM
SMILES: Cc1ccc(-c2ccnc(NC(P(=O)(O)O)P(=O)(O)O)c2)cc1

IC50 [4]: 0.43 µM
SMILES: O=P(O)(O)C(Nc1cc(-c2ccc3[nH]ncc3c2)ccn1)P(=O)(O)O

IC50 [4]: 0.115 µM
SMILES: O=P(O)(O)C(F)(Cc1cncc(-c2ccccc2)c1)P(=O)(O)O
